Data set [1] deals with T1, Oxytocin receptor (Homo sapiens, UniProt P30559).
T1 sequence (P30559 whole entry): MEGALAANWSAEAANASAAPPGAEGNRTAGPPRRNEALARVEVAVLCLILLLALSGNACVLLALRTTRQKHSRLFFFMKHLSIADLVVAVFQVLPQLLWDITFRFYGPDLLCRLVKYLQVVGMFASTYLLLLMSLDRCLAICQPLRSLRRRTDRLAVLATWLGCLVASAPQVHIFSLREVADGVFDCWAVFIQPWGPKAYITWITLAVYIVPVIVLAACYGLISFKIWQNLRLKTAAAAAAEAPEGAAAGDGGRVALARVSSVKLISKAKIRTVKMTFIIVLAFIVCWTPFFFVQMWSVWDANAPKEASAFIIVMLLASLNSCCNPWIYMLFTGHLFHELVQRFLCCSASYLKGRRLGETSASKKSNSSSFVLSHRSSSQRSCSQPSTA
In words: Displacement of [3H]Oxytocin from human OXTR expressed in CHO cell membranes after 90 mins by liquid scintillation counting method.

A short description of data set [2]: Tmax in rhesus monkey plasma at 6150 ug, im by LC-MS method. In kind it is ADME, organism-based, Macaca mulatta. The procedure, abridged: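 Male rhesus macaques (5 yr, 9–13 kg), anaesthetised with Telazol IM then IV propofol drip, given 6.15 mg in propylene glycol (6.15 mg/ml) into inner thigh muscle (n=2). Plasma separated, stored −80 C, extracted by solid-liquid phase with ethyl acetate plus internal standard. LC-MS/MS (C18, water/methanol/formic acid) in duplicate against calibration curve in rhesus plasma; time of maximum plasma concentration taken.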

Data set [3] in a line: Tmax in rhesus monkey CSF at 7690 ug administered via intranasal nebulization for 8 mins by LC-MS method. The following applies: inhaled or intranasal. The format is ADME, Macaca mulatta, Cerebrospinal fluid. The procedure, abridged:
(§1)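 Four male rhesus macaques, 5 years old, 9–13 kg, under Telazol (4–5 mg/kg IM) then IV propofol. Dose in propylene glycol given by face mask from a pediatric nebulizer for 8 min. Lumbar CSF collected by passive drip at 60 and 120 min; blood-tinged CSF excluded. Plasma solid-phase extracted with ethyl acetate. LC-MS/MS in duplicate against an internal standard and a 0.8–10 pg/ml calibration curve. ke = (lnC1 − lnC2)/(t2 − t1), confirmed by semi-log regression; t1/2 = 0.693/ke.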

Data set [4] in a line: Half life in rhesus monkey plasma at 202 to 7690 ug administered via intranasal nebulization for 8 mins by LC-MS method. In kind it is ADME, cell-free, Macaca mulatta. The following applies: inhaled or intranasal. The procedure, abridged: as §1
Data set [5] relates to Rhesus monkey. In words: Activity at OXTR in rhesus monkey assessed as concentration in CSF required to elicit behavioral effects at 7.69 mg administered via intranasal nebulization for 8 mins. In kind it is functional, Macaca mulatta. In short, it runs like this: (§2)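 Estimated OXTR-relevant CSF targets for male rhesus macaques. Values come from OT levels before and after aerosolized IN OT (24 IU) reported in earlier work. They assume a 10 ml total CSF volume and scale from the in vitro Ki, which was measured by displacing 2 nM [3H]OT.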

Data set [6] deals with Rhesus monkey. Briefly: In vivo antagonist activity at OXTR in rhesus monkey assessed as concentration in CSF required to displace endogenous oxytocin at 7.69 mg administered via intranasal nebulization for 8 mins. The format is functional, Macaca mulatta. In short, it runs like this: as §2
Data set [7] is described as follows: Cmax in rhesus monkey plasma at 202 ug administered via intranasal nebulization for 8 mins by LC-MS method. The conditions noted are these: inhaled or intranasal. On the set-up: dose 202 ug, route nasal. The format is ADME, cell-free, Macaca mulatta. The procedure, abridged: (§3)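 Anesthetised male rhesus macaques (Telazol IM, propofol IV) inhaled drug in propylene glycol (low 120 μg/ml, high 6.15 mg/ml) by pediatric nebuliser and face mask for 8 min; dose was taken from nebuliser residue. Plasma (stored −80 C) was spiked with internal standard and extracted by solid-liquid extraction with ethyl acetate, then dried and redissolved in water/methanol/formic acid 70:30:0.1. It was measured in duplicate by C18 LC-MS/MS against a rhesus-plasma calibration. Recovery was about 86%.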

Data set [8] can be described thus: Tmax in rhesus monkey plasma at 202 ug administered via intranasal nebulization for 8 mins by LC-MS method. In kind it is ADME, cell-free, Macaca mulatta. The conditions noted are these: inhaled or intranasal. The procedure, abridged: as §1
Data set [9] is described as follows: Cmax in rhesus monkey CSF at 1650 ug, im by LC-MS method. In kind it is ADME, organism-based, Macaca mulatta, Cerebrospinal fluid. On the set-up: dose 1650 ug, route intramuscular.
Data set [10] has as its system Rhesus monkey. In words: In vivo antagonist activity at OXTR in rhesus monkey assessed as concentration in CSF required to displace endogenous oxytocin at 6.15, im. The format is functional, Macaca mulatta. In short, it runs like this:
as §2

Data set [11] can be described thus: Half life in rhesus monkey CSF at 7690 ug administered via intranasal nebulization for 8 mins by LC-MS method. In kind it is ADME, Macaca mulatta, Cerebrospinal fluid. The conditions noted are these: in vivo, inhaled_or_intranasal. In short, it runs like this:
as §1

Data set [12] in a line: Elimination rate constant in rhesus monkey CSF at 7690 ug administered via intranasal nebulization for 8 mins by LC-MS method. The format is ADME, Macaca mulatta, Cerebrospinal fluid. The conditions noted are these: in vivo, inhaled_or_intranasal. The procedure, abridged:
as §1

In data set [13] the test system is Rhesus monkey. Briefly: Activity at OXTR in rhesus monkey assessed as concentration in CSF required to elicit behavioral effects at 6.15, im. The format is functional, Macaca mulatta. The procedure, abridged: as §2
The nature of data set [14]: Elimination rate constant in rhesus monkey plasma at 202 to 7690 ug administered via intranasal nebulization for 8 mins by LC-MS method. The format is ADME, cell-free, Macaca mulatta. The conditions noted are these: inhaled or intranasal. In short, it runs like this: as §1
Data set [15] can be described thus: Cmax in rhesus monkey CSF at 202 ug administered via intranasal nebulization for 8 mins by LC-MS method. More on the design: dose 202 ug, route nasal. The format is ADME, Macaca mulatta, Cerebrospinal fluid. The following applies: inhaled or intranasal. The procedure, abridged: (§4)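 Four male rhesus macaques (5 yr, 9–13 kg) under IM Telazol, then IV propofol. Drug in propylene glycol (low 120 μg/ml, high 6.15 mg/ml) was aerosolised for 8 min by pediatric nebuliser through a face mask. Dose was taken from the nebuliser residue. Lumbar CSF was collected by passive drip at 60 and 120 min; blood-tinged samples were discarded. CSF was run unprocessed by LC-MS/MS in duplicate against an artificial-CSF calibration (0.8–10 pg/ml) with internal standard.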

Data set [16] can be described thus: Tmax in rhesus monkey plasma at 7690 ug administered via intranasal nebulization for 8 mins by LC-MS method. In kind it is ADME, cell-free, Macaca mulatta. The following applies: inhaled or intranasal. The procedure, abridged:
as §1

The nature of data set [17]: Cmax in rhesus monkey plasma at 7690 ug administered via intranasal nebulization for 8 mins by LC-MS method. In kind it is ADME, cell-free, Macaca mulatta. On the set-up: dose 7690 ug, route nasal. The conditions noted are these: inhaled or intranasal. In short, it runs like this: as §3
A short description of data set [18]: Cmax in rhesus monkey CSF at 7690 ug administered via intranasal nebulization for 8 mins by LC-MS method. The format is ADME, Macaca mulatta, Cerebrospinal fluid. On the set-up: dose 7690 ug, route nasal. The following applies: inhaled or intranasal. In short, it runs like this:
as §4

A short description of data set [19]: Cmax in rhesus monkey plasma at 6150 ug, im by LC-MS method. In kind it is ADME, organism-based, Macaca mulatta. More on the design: dose 6150 ug, route intramuscular. In short, it runs like this: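 Anesthetised male rhesus macaques (n=2; Telazol IM, propofol IV) received 6.15 mg in propylene glycol (6.15 mg/ml) injected into the inner thigh muscle. Plasma was spiked with internal standard and extracted by solid-liquid extraction with ethyl acetate, then redissolved in water/methanol/formic acid 70:30:0.1. It was quantified in duplicate by C18 LC-MS/MS against a rhesus-plasma calibration curve.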

Data set [20] in a line: Tmax in rhesus monkey CSF at 202 ug administered via intranasal nebulization for 8 mins by LC-MS method. In kind it is ADME, Macaca mulatta, Cerebrospinal fluid. The conditions noted are these: inhaled or intranasal. In short, it runs like this: as §1
Data set [21] is described as follows: Drug uptake in Sprague-Dawley rat skull at 340 to 390 uCi, im up to 120 mins by PET imaging method. The format is ADME, organism-based. The conditions noted are these: in vivo, 2 h. In short, it runs like this:
(§5)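 Female Sprague-Dawley rats, 200–330 g, under 4–5% isoflurane in oxygen. [18F]tracer, 340–390 μCi in 100 μl, injected IM just above the knee of the hind leg. PET starting 15 min post injection, 2 h scan, with 7 min Co-57 transmission scan. Time-activity curves of mean nCi/cc, n=3.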

A short description of data set [22]: Drug uptake in Sprague-Dawley rat muscle at 340 to 390 uCi, im up to 120 mins by PET imaging method. The format is ADME, organism-based, Muscle tissue. The conditions noted are these: in vivo, 2 h. In short, it runs like this: as §5
Data set [23] is described as follows: Drug uptake in Sprague-Dawley rat muscle at 126 to 295 uCi, iv administered as 30 mins bolus infusion after 15 to 90 mins by PET imaging method. The format is ADME, organism-based, Muscle tissue. The conditions noted are these: in vivo.
Data set [24] relates to Brain. Briefly: Drug uptake in Sprague-Dawley rat brain at 126 to 295 uCi, iv administered as 30 mins bolus infusion after 15 to 90 mins by PET imaging method. In kind it is ADME, organism-based. The following applies: in vivo.
The nature of data set [25]: Drug uptake in Sprague-Dawley rat skull at 126 to 295 uCi, iv administered as 30 mins bolus infusion after 15 to 90 mins by PET imaging method. In kind it is ADME, organism-based. The conditions noted are these: in vivo.

The structures appear in SMILES notation.

As for `Cc1ccccc1N1CCN(S(=O)(=O)CC23CCC(CC2NC(=O)C(N)CCS(C)(=O)=O)C3(C)C)CC1` (stereo not given), in [1], the Ki worked out at 17 nM.
Turning to `CS(=O)(=O)N1CCC(Oc2ccc(CC(=O)N3CCC(N4C(=O)CCc5ccccc54)CC3)c(OCCF)c2)CC1`, the Tmax in [2] was 1 h; in data set [3], 1 h; in [8] it was 5 min; in [16], 0.25 h; in data set [20], 2 h. This molecule yielded a half-life in [4] of 0.483 h. The Activity is given as 24 pM in data set [5], 56 pM in data set [6], 56 pM in data set [10] and 24 pM in [13]. Also, the Cmax in data set [7] was found to be 1.16 ng/mL; in [9], 0.478 ng/mL; in data set [15] it was 0.00736 ng/mL; in data set [17], 156 ng/mL; in [18], 0.0972 ng/mL; in data set [19], 740 ng/mL. In data set [11], this molecule yielded a t1/2 of 1.6 h. The same molecule registered a Kel in data set [12] of 0.007 min⁻¹. In data set [14], the k el at 8 min is 0.0004 s⁻¹.
Turning to `CS(=O)(=O)N1CCC(Oc2ccc(CC(=O)N3CCC(N4C(=O)CCc5ccccc54)CC3)c(OCC[18F])c2)CC1`, the Drug uptake entry in [21], in [22], in data set [23], in data set [24] and in data set [25] was “Active” in each case.

The values are drawn from ChEMBL document CHEMBL4000173, “An evaluation of central penetration from a peripherally administered oxytocin receptor selective antagonist in nonhuman primates” (Bioorg Med Chem, 2017).
